From ChEMBL document CHEMBL1124947, “Cationic antiprotozoal drugs. Trypanocidal activity of 2-(4'-formylphenyl)imidazo[1,2-a]pyridinium guanylhydrazones and related derivatives of quaternary heteroaromatic compounds” (J Med Chem, 1990)

How the values were obtained:
Format in all cases: functional
Mus musculus [1] = experiment: Trypanocidal Activity at I.C.E. value 0.76 when administered subcutaneously.
Procedure, shortened: (§1)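 Mice, in groups of five per dose, were given a standard inoculum of blood-stage T. rhodesiense that is lethal to all untreated controls, then dosed subcutaneously. Usually 11 dose levels were used (2^n × 0.42 mg/kg).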

[2] = system: Trypanosoma brucei rhodesiense; experiment: In Vitro measurement of inhibition of thymidine uptake in cell culture of Trypanosoma rhodesiense.; settings: read-out: ID50 (the source's name)
Procedure, shortened: (§2)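 Parasites harvested from infected rats and incubated 3 h across a drug concentration series, usually 0.1–100 µg/mL. Incorporation of radiolabeled thymidine measured. ID50 is the concentration (µg/mL) producing 50% inhibition.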

[3] = system: Trypanosoma brucei rhodesiense; experiment: In Vitro measurement of inhibition of leucine uptake in cell culture of Trypanosoma rhodesiense.; settings: read-out: ID50 (the source's name)
Procedure, shortened: (§3)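 Trypanosomes harvested from infected rats, cultured 3 h with several concentrations of drug, usually 0.1–100 µg/mL. Radiolabeled L-leucine uptake measured. ID50 is the concentration in µg/mL giving 50% inhibition of incorporation.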

Mus musculus [4] = experiment: Trypanocidal Activity at I.C.E. value 0.35 when administered subcutaneously.
Procedure, shortened: (§4)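 Blood-stage T. rhodesiense infection came from a standard inoculum lethal to all untreated mice. Drug was given by subcutaneous injection to groups of five mice. Survival beyond 30 days counted as cure. […] Sub-curative doses scored 0, and data were normalized at each dose.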

Mus musculus [5] = experiment: Trypanocidal Activity at I.C.E. value 0.28 when administered subcutaneously.; procedure, shortened: as §4
Mus musculus [6] = experiment: Trypanocidal Activity at I.C.E. value 0.42 when administered perorally.
[7] = system: Trypanosoma brucei rhodesiense; experiment: In Vitro measurement of inhibition of leucine uptake in cell culture of Trypanosoma rhodesiense; settings: read-out: ID50 (the source's name); procedure, shortened: as §3
[8] = system: Trypanosoma brucei rhodesiense; experiment: In Vitro measurement of inhibition of thymidine uptake in cell culture of Trypanosoma rhodesiense; settings: read-out: ID50 (the source's name); procedure, shortened: as §2
Mus musculus [9] = experiment: Trypanocidal Activity at I.C.E. value 0.45 when administered subcutaneously.; procedure, shortened: as §4
Mus musculus [10] = experiment: Trypanocidal Activity at I.C.E. value 0.39 when administered subcutaneously.; procedure, shortened: as §4
[11] = system: Trypanosoma brucei rhodesiense; experiment: In Vitro measurement of inhibition of Leucine uptake in cell culture of Trypanosoma rhodesiense.; settings: read-out: ID50 (the source's name); procedure, shortened: as §3
Mus musculus [12] = experiment: Trypanocidal Activity at I.C.E. value 0.64 when administered perorally.
Mus musculus [13] = experiment: Trypanocidal Activity at I.C.E. value 0.23 when administered perorally.
Mus musculus [14] = experiment: Trypanocidal Activity at I.C.E. value 0.59 when administered subcutaneously.; procedure, shortened: as §1
Mus musculus [15] = experiment: Trypanocidal Activity at I.C.E. value 0.80 when administered subcutaneously.; procedure, shortened: as §1
Mus musculus [16] = experiment: Trypanocidal Activity at I.C.E. value 0.86 when administered subcutaneously.; procedure, shortened: as §1
Mus musculus [17] = experiment: Trypanocidal Activity at I.C.E. value 0.52 when administered perorally.
Mus musculus [18] = experiment: Trypanocidal Activity at I.C.E. value 0.48 when administered subcutaneously.; procedure, shortened: as §4
Mus musculus [19] = experiment: Trypanocidal Activity at I.C.E. value 0.65 when administered perorally.
Mus musculus [20] = experiment: Trypanocidal Activity at I.C.E. value >0.5 when administered perorally.
Mus musculus [21] = experiment: Trypanocidal Activity at I.C.E. value 0.79 when administered subcutaneously.; procedure, shortened: as §1

Work on `Br.Cc1ccc2n(c1)cc(-c1ccc(/C=N/NC3=NCCCN3)cc1)[n+]2C.[Br-]` yielded a CD50 (Mus musculus [1]) of 0.2 mg/kg.

`Br.CCN(CC)C(=N)N/N=C/c1ccc(-c2cn3ccccc3[n+]2C)cc1.[Br-]` showed an IC50 [2] of 1.1 µg/mL, an IC50 [3] of 1 µg/mL and a CD50 (Mus musculus [4]) of 0.2 mg/kg.

`Cc1ccc2n(c1)cc(-c1ccc(/C=N/Nc3nccs3)cc1)[n+]2C.[Br-]` showed a CD50 (Mus musculus [5]) of 106 mg/kg.

Work on `C[n+]1cccc(COc2ccc(/C=N/NC(=N)N)cc2)c1.Cc1ccc(S(=O)(=O)O)cc1.Cc1ccc(S(=O)(=O)[O-])cc1` yielded a CD50 (Mus musculus [6]) of 26 mg/kg, an IC50 [7] greater than 10 µg/mL and an IC50 [8] of 1.8 µg/mL. The CD50 (Mus musculus [9]) was 0.8 mg/kg.

`Br.C[n+]1c(-c2ccc(/C=N/NC(=N)N3CCCC3)cc2)cn2ccccc21.[Br-]` showed an IC50 [2] of 0.6 µg/mL, a CD50 (Mus musculus [10]) of 0.06 mg/kg and an IC50 [11] of 0.6 µg/mL. It also gave a CD50 (Mus musculus [12]) of 6.6 mg/kg.

Work on `Br.Cn1c[n+](Cc2ccc(/C=N/NC3=NCCCN3)cc2)c2ccccc21.[Br-]` yielded a CD50 (Mus musculus [13]) of 106 mg/kg and a CD50 (Mus musculus [14]) of 1.6 mg/kg.

For `Br.CC/N=C(\NCC)N/N=C/c1ccc(/C=C/c2cn3ccccc3[n+]2C)cc1.[Br-]`, the CD50 (Mus musculus [15]) was 0.4 mg/kg.

With `Br.Cc1cccc2n1cc(/C=C/c1ccc(/C=N/NC3=NCCN3)cc1)[n+]2C.[Br-]` the CD50 (Mus musculus [16]) was 0.4 mg/kg and the CD50 (Mus musculus [17]) was 26 mg/kg.

`CN(C)C(=N)N/N=C/c1ccc(-c2cn3ccccc3[n+]2C)cc1.I.[I-]` gave a CD50 (Mus musculus [18]) of 0.2 mg/kg and a CD50 (Mus musculus [19]) of 6.6 mg/kg.

With `Br.C[n+]1c(/C=C/c2ccc(/C=N/NC3=NCCN3)cc2)cn2ccccc21.[Br-]` the CD50 (Mus musculus [20]) was 13 mg/kg and the CD50 (Mus musculus [21]) was 0.2 mg/kg.
